Source: ChEMBL document CHEMBL4130355, “Development of a series of novel 4-anlinoquinazoline derivatives possessing quinazoline skeleton: Design, synthesis, EGFR kinase inhibitory efficacy, and evaluation of anticancer activities in vitro” (Eur J Med Chem, 2017)

Experiments:
[1] = test system: A549; experiment: Antiproliferative activity against human A549 cells after 48 hrs by MTT assay; assay type: functional, cell-based; settings: A549, 48 h
Method in brief: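 MTT read-out. Cells seeded at 2 × 10^3/well, attached 24 h at 37 °C in 5% CO2, then exposed to 0.1–100 µM for 24, 48 or 72 h. MTT for 4 h, formazan dissolved in 10% SDS/NH4Cl for 10 h, absorbance at 570 nm corrected at 650 nm. % inhibition computed against untreated and blank wells. IC50 is the mean of at least three independent experiments.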

[2] = test system: SH-SY5Y; experiment: Antiproliferative activity against human SH-SY5Y cells after 72 hrs by MTT assay; assay type: functional, cell-based
[3] = target: T1, Epidermal growth factor receptor (Homo sapiens, UniProt P00533); assay type: cell-based, HEK293
T1 sequence (P00533 whole entry): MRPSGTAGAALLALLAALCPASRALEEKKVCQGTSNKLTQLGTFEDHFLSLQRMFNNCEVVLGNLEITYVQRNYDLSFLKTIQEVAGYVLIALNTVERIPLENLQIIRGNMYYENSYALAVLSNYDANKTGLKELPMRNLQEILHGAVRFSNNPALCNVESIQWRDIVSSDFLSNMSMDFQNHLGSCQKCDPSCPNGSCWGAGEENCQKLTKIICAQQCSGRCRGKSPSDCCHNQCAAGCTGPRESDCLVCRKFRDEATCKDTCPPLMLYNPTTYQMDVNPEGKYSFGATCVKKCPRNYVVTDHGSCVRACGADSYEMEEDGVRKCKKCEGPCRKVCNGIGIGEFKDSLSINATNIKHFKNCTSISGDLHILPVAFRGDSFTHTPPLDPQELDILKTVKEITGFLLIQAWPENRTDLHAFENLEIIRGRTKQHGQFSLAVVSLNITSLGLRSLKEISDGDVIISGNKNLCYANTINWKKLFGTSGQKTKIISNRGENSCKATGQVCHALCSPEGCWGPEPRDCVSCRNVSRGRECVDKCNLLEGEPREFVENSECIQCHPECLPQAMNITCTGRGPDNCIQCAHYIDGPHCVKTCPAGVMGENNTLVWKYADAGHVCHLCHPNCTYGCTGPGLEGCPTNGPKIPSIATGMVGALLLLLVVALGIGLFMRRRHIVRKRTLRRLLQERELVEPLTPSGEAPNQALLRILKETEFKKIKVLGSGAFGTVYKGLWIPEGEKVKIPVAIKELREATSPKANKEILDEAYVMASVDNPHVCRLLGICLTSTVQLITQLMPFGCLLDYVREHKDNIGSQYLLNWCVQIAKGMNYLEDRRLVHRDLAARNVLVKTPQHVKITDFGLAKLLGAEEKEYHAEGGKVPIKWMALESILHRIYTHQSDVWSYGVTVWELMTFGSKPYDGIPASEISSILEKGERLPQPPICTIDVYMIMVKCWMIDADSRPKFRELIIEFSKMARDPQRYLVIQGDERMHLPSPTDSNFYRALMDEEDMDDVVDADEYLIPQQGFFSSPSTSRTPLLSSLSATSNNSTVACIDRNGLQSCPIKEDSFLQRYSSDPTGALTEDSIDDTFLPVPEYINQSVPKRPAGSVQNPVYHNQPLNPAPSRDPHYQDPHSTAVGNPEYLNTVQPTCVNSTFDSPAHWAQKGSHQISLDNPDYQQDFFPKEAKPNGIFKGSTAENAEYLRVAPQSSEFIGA

[4] = test system: HepG2; experiment: Induction of mitochondrial membrane potential loss in human HepG2 cells assessed as mitochondrial membrane potential levels at 5 uM after 48 hrs by rhodamine-123 dye based FACS analysis (reference value: 90.4%); assay type: functional
[5] = test system: HepG2; experiment: Induction of apoptosis in human HepG2 cells assessed as intracellular free Ca2+ levels at 10 uM after 48 hrs by FL1 channel/FACS analysis (reference value: 14.2%); assay type: functional
Method in brief: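 HepG2 seeded at 5.0 × 10^5 cells/mL, 24 h at 37 °C in 5% CO2, then treated 48 h (2.5–20 µM). Harvested cells were washed in ice-cold PBS and loaded with 4 µM Fluo-3/AM for 30 min. After trypsinizing, they were washed twice and resuspended in HEPES, and fluorescence was measured in the FL-1 channel by flow cytometry. Values are averages of at least three independent experiments.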

[6] = test system: HepG2; experiment: Induction of apoptosis in human HepG2 cells assessed as late apoptotic cells at 10 uM after 48 hrs by Annexin V-FITC/propidium iodide double staining-based flow cytometry (reference value: 4.3%); assay type: functional
[7] = test system: HepG2; experiment: Antiproliferative activity against human HepG2 cells at 10 uM after 24 hrs by MTT assay realtive to control; assay type: functional
Method in brief: (§1)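 MTT assay in triplicate wells. Cells (2 × 10^3/well) were attached 24 h, then treated at 0.1, 1, 10, 50 or 100 µM for 24, 48 or 72 h. MTT added for 4 h, SDS solubilisation, absorbance at 570/650 nm. Inhibition = 1 − (OD treated − blank)/(OD control − blank). Reported as mean ± SD of three independent experiments.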

[8] = test system: A549; experiment: Antiproliferative activity against human A549 cells at 10 uM after 48 hrs by MTT assay relative to control; assay type: functional; method in brief: as §1
[9] = target: T1, Epidermal growth factor receptor; settings: HEK293, at 10 pM
[10] = test system: HepG2; experiment: Cell cycle arrest in human HepG2 assessed as accumulation at S phase after 48 hrs by propidium iodide-staining based flow cytometry; assay type: functional
Method in brief: (§2)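 HepG2 cells at 5.0 × 10^5/well were grown 24 h, then treated at 0, 2.5, 5.0 or 10.0 µM for 48 h alongside medium-only wells. Cells fixed in 70% ice-cold ethanol for ≥24 h, treated with RNase A at 37 °C for 30 min, then stained with propidium iodide for 30 min at 4 °C in the dark. DNA content read by flow cytometry. Average of at least three experiments.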

[11] = test system: HepG2; experiment: Induction of apoptosis in human HepG2 cells assessed as caspase-3 activity at 20 uM after 48 hrs by colorimetric assay relative to control; assay type: functional
Method in brief: (§3)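 After 48 h treatment, HepG2 were rinsed in ice-cold PBS and lysed 1–1.5 h on ice in buffer with 1% DTT. Lysate was spun at 10,000×g for 1 min at 4 °C; supernatant protein was measured by Bradford. Supernatant was mixed with 2× reaction buffer (1% DTT) plus caspase-3 chromogenic peptide substrate, held 4 h at 37 °C, and read at 405 nm.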

[12] = test system: HepG2; experiment: Induction of apoptosis in human HepG2 cells assessed as caspase-3 activity at 5 uM after 48 hrs by colorimetric assay relative to control; assay type: functional; method in brief: as §3
[13] = test system: HepG2; experiment: Cytotoxicity against human HepG2 cells at 40 uM after 48 hrs by LDH release assay (reference value: 100%); assay type: functional
Method in brief: (§4)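 HepG2 seeded at 1.0 × 10^5 cells/well, grown 24 h at 37 °C in 5% CO2, then dosed for 48 h. LDH in supernatant read on plate reader per kit. Maximal release (100% cytotoxicity) came from lysis with 2% (V/V) lysate for 1 h at 37 °C; medium-only cells served as natural release. Triplicate, three independent runs.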

[14] = test system: A549; experiment: Antiproliferative activity against human A549 cells at 50 uM after 72 hrs by MTT assay relative to control; assay type: functional; method in brief: as §1
[15] = test system: A549; experiment: Antiproliferative activity against human A549 cells at 10 uM after 24 hrs by MTT assay relative to control; assay type: functional; method in brief: as §1
[16] = test system: HepG2; experiment: Cell cycle arrest in human HepG2 assessed as accumulation at S phase at 10 uM after 48 hrs by propidium iodide-staining based flow cytometry (reference value: 21.46%); assay type: functional; method in brief: as §2
[17] = test system: HepG2; experiment: Cytotoxicity against human HepG2 cells at 5 uM after 48 hrs by LDH release assay (reference value: 100%); assay type: functional; method in brief: as §4
[18] = test system: HepG2; experiment: Antiproliferative activity against human HepG2 cells at 1 uM after 24 hrs by MTT assay realtive to control; assay type: functional; method in brief: as §1
[19] = test system: HepG2; experiment: Induction of apoptosis in human HepG2 cells assessed as late apoptotic cells at 2.5 uM after 48 hrs by Annexin V-FITC/propidium iodide double staining-based flow cytometry (reference value: 4.3%); assay type: functional
[20] = test system: HepG2; experiment: Induction of apoptosis in human HepG2 cells assessed as elevation in ROS levels after 48 hrs by DCFH-DA fluorescence-based spectrometry; assay type: functional, cell-based
Method in brief: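 HepG2 seeded at 5.0 × 10^5 cells/mL, 24 h at 37 °C in 5% CO2, then treated 48 h. Harvested cells were washed twice in ice-cold PBS and loaded with 10 µM DCFH-DA for 30 min at 37 °C. They were then trypsinized, washed and resuspended in ice-cold HBSS, and DCF fluorescence was read on a fluorescence spectrometer.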

[21] = test system: HepG2; experiment: Cell cycle arrest in human HepG2 assessed as accumulation at S phase at 5 uM after 48 hrs by propidium iodide-staining based flow cytometry (reference value: 21.46%); assay type: functional; method in brief: as §2
[22] = test system: HepG2; experiment: Induction of apoptosis in human HepG2 cells assessed as caspase-3 activity at 10 uM after 48 hrs by colorimetric assay relative to control; assay type: functional; method in brief: as §3
[23] = target: T1, Epidermal growth factor receptor; settings: HEK293, at 1 µM
[24] = test system: HepG2; experiment: Antiproliferative activity against human HepG2 cells at 50 uM after 24 hrs by MTT assay realtive to control; assay type: functional; method in brief: as §1
[25] = test system: HepG2; experiment: Induction of apoptosis in human HepG2 cells assessed as late apoptotic cells at 5 uM after 48 hrs by Annexin V-FITC/propidium iodide double staining-based flow cytometry (reference value: 4.3%); assay type: functional
[26] = target: T1, Epidermal growth factor receptor; settings: HEK293, at 10 µM
[27] = target: T1, Epidermal growth factor receptor; settings: HEK293, at 0.001 µM

COc1cc2c(Nc3ccc(C#N)cc3)ncnc2cc1OCCCN1CCC(c2ccccc2)CC1
IC50 [1]: 20.6 µM | IC50 [2]: 7.77 µM | IC50 [3]: 0.00362 µM | Activity [4]: 87% | Activity [5]: 48.9% | Activity [6]: 0.1% | Activity [7]: 63.5% | Activity [8]: 13.5% | inhibition [9]: 17.9% | Activity [10]: Dose-dependent effect | Activity [11]: 196% | Activity [12]: 145% | Activity [13]: 41.17% | Activity [14]: 86.6% | Activity [15]: 24.7% | Activity [16]: 29.72% | Activity [17]: 50.11% | Activity [18]: 7.9% | Activity [19]: 3.8% | Activity [20]: Dose-dependent effect | Activity [21]: 25.1% | Activity [22]: 198% | inhibition [23]: 94.3% | Activity [24]: 99.1% | Activity [25]: 2% | inhibition [26]: 99.1% | inhibition [27]: 46.2%
